Legend:
Assay type in all cases: functional
MOLT-4 = assay: Antiproliferative activity against human MOLT-4 cells assessed as cell growth inhibition at 10 uM incubated for 48 hrs by sulforhodamine B assay relative to control
Summary of the method: (§1)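 NCI-60 single-dose screen at 10^-5 M. Cells grown in RPMI 1640 with 5% FBS and 2 mM L-glutamine, plated at 5,000–40,000 cells/well, and preincubated 24 h. Drug (DMSO stock) added and incubated 48 h at 37 °C, 5% CO2. Adherent cells fixed with cold TCA, stained with 0.4% SRB in 1% acetic acid, dye solubilized in 10 mM trizma base, A515 read. Percent growth taken against time-zero and untreated control.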

UACC-62 = assay: Antiproliferative activity against human UACC-62 cells assessed as cell growth at 0.00001 M incubated for 48 hrs by SRB assay relative to control; settings: read-out: Activity
SNB-19 = assay: Antiproliferative activity against human SNB-19 cells assessed as cell growth inhibition at 10 uM incubated for 48 hrs by sulforhodamine B assay relative to control; summary of the method: as §1
SK-MEL-28 = assay: Antiproliferative activity against human SK-MEL-28 cells assessed as cell growth inhibition at 10 uM incubated for 48 hrs by sulforhodamine B assay relative to control; summary of the method: as §1
OVCAR-5 = assay: Antiproliferative activity against human OVCAR-5 cells assessed as cell growth inhibition at 10 uM incubated for 48 hrs by sulforhodamine B assay relative to control; summary of the method: as §1
A498 = assay: Antiproliferative activity against human A498 cells assessed as cell growth inhibition at 10 uM incubated for 48 hrs by sulforhodamine B assay relative to control
Summary of the method: (§2)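 Single-dose NCI-60 prescreen at 10^-5 M. Cells in RPMI 1640 with 5% FBS and 2 mM L-glutamine, seeded 5,000–40,000 cells/well with 24 h preincubation, then drug exposure for 48 h at 37 °C under 5% CO2. Growth read by SRB staining of TCA-fixed cells at 515 nm against time-zero and untreated controls. Negative growth values denote cell kill.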

CAKI-1 [1] = assay: Antiproliferative activity against human CAKI-1 cells assessed as cell growth inhibition at 10 uM incubated for 48 hrs by sulforhodamine B assay relative to control; summary of the method: as §2
HOP-62 = assay: Antiproliferative activity against human HOP-62 cells assessed as cell growth inhibition at 10 uM incubated for 48 hrs by sulforhodamine B assay relative to control
Summary of the method: (§3)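 NCI-60 one-dose prescreen at 10^-5 M. Cells grown in RPMI 1640 with 5% FBS and 2 mM glutamine, preincubated 24 h, then exposed 48 h at 37 °C. Adherent lines TCA-fixed, SRB-stained, A515 read. Growth percent relative to time-zero and control; negative values mean cell kill.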

DU-145 = assay: Antiproliferative activity against human DU-145 cells assessed as cell growth inhibition at 10 uM incubated for 48 hrs by sulforhodamine B assay relative to control; summary of the method: as §3
NCI-H322M = assay: Antiproliferative activity against human NCI-H322M cells assessed as cell growth inhibition at 10 uM incubated for 48 hrs by sulforhodamine B assay relative to control; summary of the method: as §1
OVCAR-8 = assay: Antiproliferative activity against human OVCAR-8 cells assessed as cell growth inhibition at 10 uM incubated for 48 hrs by sulforhodamine B assay relative to control; summary of the method: as §1
A549 = assay: Antiproliferative activity against human A549 cells assessed as cell growth inhibition at 10 uM incubated for 48 hrs by sulforhodamine B assay relative to control; summary of the method: as §2
HCC 2998 = assay: Antiproliferative activity against human HCC 2998 cells assessed as cell growth inhibition at 10 uM incubated for 48 hrs by sulforhodamine B assay relative to control; summary of the method: as §3
Malme-3M [2] = assay: Antiproliferative activity against human Malme-3M cells assessed as cell growth at 0.00000001 M incubated for 48 hrs by SRB assay relative to control; settings: dose 10 nM, read-out: Activity
HCT-15 = assay: Antiproliferative activity against human HCT-15 cells assessed as cell growth inhibition at 10 uM incubated for 48 hrs by sulforhodamine B assay relative to control; summary of the method: as §3
T47D = assay: Antiproliferative activity against human T47D cells assessed as cell growth inhibition at 10 uM incubated for 48 hrs by sulforhodamine B assay relative to control; summary of the method: as §1
MDA-MB-231 = assay: Antiproliferative activity against human MDA-MB-231 cells assessed as cell growth inhibition at 10 uM incubated for 48 hrs by sulforhodamine B assay relative to control; summary of the method: as §1
SK-OV-3 = assay: Antiproliferative activity against human SK-OV-3 cells assessed as cell growth inhibition at 10 uM incubated for 48 hrs by sulforhodamine B assay relative to control; summary of the method: as §1
TK-10 = assay: Antiproliferative activity against human TK-10 cells assessed as cell growth inhibition at 10 uM incubated for 48 hrs by sulforhodamine B assay relative to control; summary of the method: as §1
COLO 205 = assay: Antiproliferative activity against human COLO 205 cells assessed as cell growth inhibition at 10 uM incubated for 48 hrs by sulforhodamine B assay relative to control; summary of the method: as §2
EKVX = assay: Antiproliferative activity against human EKVX cells assessed as cell growth inhibition at 10 uM incubated for 48 hrs by sulforhodamine B assay relative to control; summary of the method: as §3
IGROV-1 = assay: Antiproliferative activity against human IGROV-1 cells assessed as cell growth inhibition at 10 uM incubated for 48 hrs by sulforhodamine B assay relative to control; summary of the method: as §1
OVCAR-4 = assay: Antiproliferative activity against human OVCAR-4 cells assessed as cell growth inhibition at 10 uM incubated for 48 hrs by sulforhodamine B assay relative to control; summary of the method: as §1
BT-549 = assay: Antiproliferative activity against human BT-549 cells assessed as cell growth inhibition at 10 uM incubated for 48 hrs by sulforhodamine B assay relative to control; summary of the method: as §2
UACC-257 = assay: Antiproliferative activity against human UACC-257 cells assessed as cell growth inhibition at 10 uM incubated for 48 hrs by sulforhodamine B assay relative to control; summary of the method: as §1
RPMI-8226 = assay: Antiproliferative activity against human RPMI-8226 cells assessed as cell growth inhibition at 10 uM incubated for 48 hrs by sulforhodamine B assay relative to control; summary of the method: as §1
Malme-3M [3] = assay: Antiproliferative activity against human Malme-3M cells assessed as cell growth inhibition at 10 uM incubated for 48 hrs by sulforhodamine B assay relative to control; summary of the method: as §1
CAKI-1 [4] = assay: Growth inhibition against human CAKI-1 cells incubated for 48 hrs by sulforhodamine B assay
HCT-116 = assay: Antiproliferative activity against human HCT-116 cells assessed as cell growth inhibition at 10 uM incubated for 48 hrs by sulforhodamine B assay relative to control; summary of the method: as §3
HL-60 = assay: Antiproliferative activity against human HL-60 cells assessed as cell growth inhibition at 10 uM incubated for 48 hrs by sulforhodamine B assay relative to control; summary of the method: as §3
SF-539 = assay: Antiproliferative activity against human SF-539 cells assessed as cell growth inhibition at 10 uM incubated for 48 hrs by sulforhodamine B assay relative to control; summary of the method: as §1
SNB-75 = assay: Antiproliferative activity against human SNB-75 cells assessed as cell growth inhibition at 10 uM incubated for 48 hrs by sulforhodamine B assay relative to control; summary of the method: as §1

Question: For `c1ccc(Cn2cnc3ccc(-c4nc(-c5ccc6c(c5)ncn6C5CCCCC5)cn5ccnc45)cc32)cc1`, which inhibition at 10 µM (MOLT-4) is on record?
Answer: 95.6%

Question: What about the growth at 10 µM (UACC-62) of the same compound?
Answer: -37%

Question: What about the inhibition at 10 µM (SNB-19) of the same compound?
Answer: 80.4%

Question: And the inhibition at 10 µM (SK-MEL-28)?
Answer: 99.6%

Question: And the inhibition at 10 µM (OVCAR-5)?
Answer: -29%

Question: And the inhibition at 10 µM (A498)?
Answer: -71.8%

Question: What about the inhibition at 10 µM (CAKI-1 [1]) of the same compound?
Answer: 56.7%

Question: What about the inhibition at 10 µM (HOP-62) of the same compound?
Answer: -9.39%

Question: And the inhibition at 10 µM (DU-145)?
Answer: -28.2%

Question: And the inhibition at 10 µM (NCI-H322M)?
Answer: 84%

Question: What about the inhibition at 10 µM (OVCAR-8) of the same compound?
Answer: 97.5%

Question: What about the inhibition at 10 µM (A549) of the same compound?
Answer: -5.05%

Question: What about the inhibition at 10 µM (HCC 2998) of the same compound?
Answer: -88%

Question: What about the growth at 0.01 µM (Malme-3M [2]) of the same compound?
Answer: 92%

Question: What about the inhibition at 10 µM (HCT-15) of the same compound?
Answer: -9.03%

Question: And the inhibition at 10 µM (T47D)?
Answer: -2.12%

Question: And the inhibition at 10 µM (MDA-MB-231)?
Answer: -70.1%

Question: What about the inhibition at 10 µM (SK-OV-3) of the same compound?
Answer: -22.2%

Question: What about the inhibition at 10 µM (TK-10) of the same compound?
Answer: 94.8%

Question: And the inhibition at 10 µM (COLO 205)?
Answer: -29.9%

Question: What about the inhibition at 10 µM (EKVX) of the same compound?
Answer: -12.2%

Question: And the inhibition at 10 µM (IGROV-1)?
Answer: 94.2%

Question: And the inhibition at 10 µM (OVCAR-4)?
Answer: 83.2%

Question: What about the inhibition at 10 µM (BT-549) of the same compound?
Answer: -44.7%

Question: What about the inhibition at 10 µM (UACC-257) of the same compound?
Answer: -32.7%

Question: What about the inhibition at 10 µM (RPMI-8226) of the same compound?
Answer: -41.2%

Question: What about the inhibition at 10 µM (Malme-3M [3]) of the same compound?
Answer: -15.4%

Question: And the GI50 (CAKI-1 [4])?
Answer: 2450 nM

Question: And the inhibition at 10 µM (HCT-116)?
Answer: -75.8%

Question: What about the inhibition at 10 µM (HL-60) of the same compound?
Answer: -20.8%

Question: What about the inhibition at 10 µM (SF-539) of the same compound?
Answer: -77.6%

Question: What about the inhibition at 10 µM (SNB-75) of the same compound?
Answer: -67.4%

Reference: ChEMBL document CHEMBL5247578, “Effective synthesis of benzimidazoles-imidazo[1,2-a]pyrazine conjugates: A comparative study of mono-and bis-benzimidazoles for antitumor activity” (Eur J Med Chem, 2019)
